Data as given in ChEMBL document CHEMBL4373711, “Development of 3,5-Dinitrophenyl-Containing 1,2,4-Triazoles and Their Trifluoromethyl Analogues as Highly Efficient Antitubercular Agents Inhibiting Decaprenylphosphoryl-β-d-ribofuranose 2'-Oxidase” (J Med Chem, 2019).
Converted amounts (≈) assume the structure as drawn. The source made the active and inactive calls. No cut-off for these calls is given here.

Key:
[1] = tested on: Candida albicans; assay: Antifungal activity against Candida albicans ATCC 24433 CCM 8320 at highest concentration measured after 24 to 48 hrs by alamar blue dye based broth microdilution assay; assay type: functional, organism-based
[2] = tested on: Staphylococcus aureus; assay: Antibacterial activity against methicillin-resistant Staphylococcus aureus subsp. aureus ATCC 43300 CCM 4750 at highest concentration measured after 24 to 48 hrs by alamar blue dye based broth microdilution assay; assay type: functional, organism-based
[3] = tested on: Aspergillus flavus; assay: Antifungal activity against Aspergillus flavus CCM 8363 at highest concentration measured after 24 to 48 hrs by alamar blue dye based broth microdilution assay; assay type: functional, organism-based
[4] = tested on: Klebsiella pneumoniae; assay: Antibacterial activity against Klebsiella pneumoniae at highest concentration measured after 24 to 48 hrs by alamar blue dye based broth microdilution assay; assay type: functional, organism-based
[5] = tested on: Mycobacterium kansasii; assay: Antimycobacterial activity against Mycobacterium kansasii 6509/96 after 14 days; assay type: functional; conditions: 6509/96, 336 h
Method in brief: (§1)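 Microdilution in Šula's semisynthetic medium; compounds in DMSO at 32–0.03 µM. Inoculum from 1.0 McFarland suspension diluted 10-4. […] Isoniazid and rifampicin as reference drugs.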

[6] = tested on: Staphylococcus aureus; assay: Antibacterial activity against Staphylococcus aureus subsp. aureus ATCC 29213 CCM 4223 at highest concentration measured after 24 to 48 hrs by alamar blue dye based broth microdilution assay; assay type: functional, organism-based
[7] = tested on: Mycobacterium kansasii; assay: Antimycobacterial activity against Mycobacterium kansasii CNCTC My 235/80 after 14 days; assay type: functional; conditions: CNCTC My 235/80, 336 h; method in brief: as §1
[8] = tested on: Candida tropicalis; assay: Antifungal activity against Candida tropicalis ATCC 750 CCM 8264 at highest concentration measured after 24 to 48 hrs by alamar blue dye based broth microdilution assay; assay type: functional, organism-based
[9] = tested on: Mycobacterium avium; assay: Antimycobacterial activity against Mycobacterium avium CNCTC My 330/88 after 14 days; assay type: functional; conditions: CNCTC My 330/88, 336 h
Method in brief: (§2)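 M. avium was tested by microdilution in Šula's semisynthetic medium, with compounds dissolved in DMSO and serially diluted from 1000 down to 1. Inoculum was a 1.0 McFarland suspension diluted 10-5. Plates were incubated at 37 °C and read at 14 and 21 days. […] Isoniazid and rifampicin served as standards.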

[10] = tested on: Pseudomonas aeruginosa; assay: Antibacterial activity against Pseudomonas aeruginosa ATCC 27853 CCM 3955 at highest concentration measured after 24 to 48 hrs by alamar blue dye based broth microdilution assay; assay type: functional, organism-based
[11] = tested on: Mycobacterium kansasii; assay: Antimycobacterial activity against Mycobacterium kansasii 6509/96 after 7 days; assay type: functional; conditions: 6509/96, 168 h; method in brief: as §1
[12] = tested on: Pichia kudriavzevii; assay: Antifungal activity against Candida krusei ATCC 6258 CCM8271 at highest concentration measured after 24 to 48 hrs by alamar blue dye based broth microdilution assay; assay type: functional, organism-based
[13] = tested on: Serratia marcescens; assay: Antibacterial activity against Serratia marcescens at highest concentration measured after 24 to 48 hrs by alamar blue dye based broth microdilution assay; assay type: functional, organism-based
[14] = tested on: Mycobacterium tuberculosis; assay: Antimycobacterial activity against Mycobacterium tuberculosis H37Rv CNCTC My 331/88 after 21 days; assay type: functional; conditions: H37Rv CNCTC My 331/88, 504 h
Method in brief: (§3)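 M. tuberculosis strains (H37Rv and clinical MDR/XDR isolates) tested by microdilution in Šula's semisynthetic medium. Compounds were dissolved in DMSO and tested at 32 to 0.03 µM in twofold steps. Inoculum was a 1.0 McFarland suspension diluted 10-3. Plates were incubated at 37 °C and read at 14 and 21 days.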

[15] = tested on: Mycobacterium kansasii; assay: Antimycobacterial activity against Mycobacterium kansasii CNCTC My 235/80 after 21 days; assay type: functional; conditions: CNCTC My 235/80, 504 h; method in brief: as §1
[16] = tested on: Mycobacterium kansasii; assay: Antimycobacterial activity against Mycobacterium kansasii CNCTC My 235/80 after 7 days; assay type: functional; conditions: CNCTC My 235/80, 168 h; method in brief: as §1
[17] = tested on: Mycobacterium avium; assay: Antimycobacterial activity against Mycobacterium avium CNCTC My 330/88 after 21 days; assay type: functional; conditions: CNCTC My 330/88, 504 h; method in brief: as §2
[18] = tested on: Candida parapsilosis; assay: Antifungal activity against Candida parapsilosis ATCC 22019 CCM 8260 at highest concentration measured after 24 to 48 hrs by alamar blue dye based broth microdilution assay; assay type: functional, organism-based
[19] = tested on: Trichophyton interdigitale; assay: Antifungal activity against Trichophyton interdigitale ATCC 9533 CCM 8377 at highest concentration measured after 72 to 120 hrs by alamar blue dye based broth microdilution assay; assay type: functional
[20] = tested on: Lichtheimia corymbifera; assay: Antifungal activity against Lichtheimia corymbifera CCM 8077 at highest concentration measured after 24 to 48 hrs by alamar blue dye based broth microdilution assay; assay type: functional, organism-based
[21] = tested on: Mycobacterium kansasii; assay: Antimycobacterial activity against Mycobacterium kansasii 6509/96 after 21 days; assay type: functional; conditions: 6509/96, 504 h; method in brief: as §1
[22] = tested on: Escherichia coli; assay: Antibacterial activity against Escherichia coli ATCC 25922 CCM 3954 at highest concentration measured after 24 to 48 hrs by alamar blue dye based broth microdilution assay; assay type: functional, organism-based
[23] = tested on: Enterococcus faecalis; assay: Antibacterial activity against Enterococcus faecalis ATCC 29212 CCM 4224 at highest concentration measured after 24 to 48 hrs by alamar blue dye based broth microdilution assay; assay type: functional, organism-based
[24] = tested on: Mycobacterium tuberculosis; assay: Antimycobacterial activity against Mycobacterium tuberculosis H37Rv CNCTC My 331/88 after 14 days; assay type: functional; conditions: H37Rv CNCTC My 331/88, 336 h; method in brief: as §3
[25] = tested on: Aspergillus fumigatus; assay: Antifungal activity against Aspergillus fumigatus ATCC 204305 at highest concentration measured after 24 to 48 hrs by alamar blue dye based broth microdilution assay; assay type: functional, organism-based
[26] = tested on: Staphylococcus epidermidis; assay: Antibacterial activity against Staphylococcus epidermidis at highest concentration measured after 24 to 48 hrs by alamar blue dye based broth microdilution assay; assay type: functional, organism-based

| SMILES | Activity [1] | Activity [2] | Activity [3] | Activity [4] | MIC99 [5] [µM] | Activity [6] | MIC99 [7] [µM] | Activity [8] | MIC99 [9] [µM] | Activity [10] | MIC99 [11] [µM] | Activity [12] | Activity [13] | MIC99 [14] [µM] | MIC99 [15] [µM] | MIC99 [16] [µM] | MIC99 [17] [µM] | Activity [18] | Activity [19] | Activity [20] | other results |
| --- | --- | --- | --- | --- | --- | --- | --- | --- | --- | --- | --- | --- | --- | --- | --- | --- | --- | --- | --- | --- | --- |
| O=[N+]([O-])c1cc(CSc2nnc(-c3ccccc3)n2Cc2ccc(Cl)cc2Cl)cc([N+](=O)[O-])c1 | inactive | inactive | inactive | inactive | > 32 | inactive | > 32 | inactive | 250 (≈ 129 µg/mL) | inactive | > 32 | inactive | inactive | > 32 | > 32 | > 32 | 250 (≈ 129 µg/mL) | inactive | inactive | inactive | MIC99 [21]: > 32 µM; Activity [22]: inactive; Activity [23]: inactive; MIC99 [24]: > 32 µM; Activity [25]: inactive; Activity [26]: inactive |
| CCCCCCCCCCCCn1c(SCc2cc([N+](=O)[O-])cc([N+](=O)[O-])c2)nnc1-c1ccccc1 | inactive | inactive | inactive | inactive | 4 (≈ 2.1 µg/mL) | inactive | 2 (≈ 1.05 µg/mL) | inactive | 250 (≈ 131 µg/mL) | inactive | 2 (≈ 1.05 µg/mL) | inactive | inactive | 4 (≈ 2.1 µg/mL) | 4 (≈ 2.1 µg/mL) | 2 (≈ 1.05 µg/mL) | 250 (≈ 131 µg/mL) | inactive | inactive | inactive | MIC99 [21]: 4 µM (≈ 2.1 µg/mL); Activity [22]: inactive; Activity [23]: inactive; MIC99 [24]: 2 µM (≈ 1.05 µg/mL); Activity [25]: inactive; Activity [26]: inactive |
| COc1ccc(-c2nnc(SCc3cc([N+](=O)[O-])cc(C(F)(F)F)c3)n2Cc2ccccc2)cc1 | inactive | inactive | inactive | inactive | > 32 | inactive | > 32 | inactive | 250 (≈ 125 µg/mL) | inactive | > 32 | inactive | inactive | > 32 | > 32 | 32 (≈ 16 µg/mL) | 250 (≈ 125 µg/mL) | inactive | inactive | inactive | MIC99 [21]: > 32 µM; Activity [22]: inactive; Activity [23]: inactive; MIC99 [24]: 32 µM (≈ 16 µg/mL); Activity [25]: inactive; Activity [26]: inactive |
| CCCCCCc1nnc(SCc2cc([N+](=O)[O-])cc([N+](=O)[O-])c2)n1Cc1ccccc1 | inactive | inactive | inactive | inactive | 4 (≈ 1.82 µg/mL) | inactive | 2 (≈ 0.911 µg/mL) | inactive | 250 (≈ 114 µg/mL) | inactive | 2 (≈ 0.911 µg/mL) | inactive | inactive | 2 (≈ 0.911 µg/mL) | 2 (≈ 0.911 µg/mL) | 1 (≈ 0.456 µg/mL) | 250 (≈ 114 µg/mL) | inactive | inactive | inactive | MIC99 [21]: 4 µM (≈ 1.82 µg/mL); Activity [22]: inactive; Activity [23]: inactive; MIC99 [24]: 2 µM (≈ 0.911 µg/mL); Activity [25]: inactive; Activity [26]: inactive |
| O=[N+]([O-])c1cc(-c2nnc(SCc3ccccc3)n2Cc2ccc(Cl)cc2Cl)cc([N+](=O)[O-])c1 | inactive | inactive | inactive | inactive | 4 (≈ 2.07 µg/mL) | inactive | 4 (≈ 2.07 µg/mL) | inactive | 16 (≈ 8.26 µg/mL) | inactive | 4 (≈ 2.07 µg/mL) | inactive | inactive | 2 (≈ 1.03 µg/mL) | 4 (≈ 2.07 µg/mL) | 2 (≈ 1.03 µg/mL) | 16 (≈ 8.26 µg/mL) | inactive | inactive | inactive | MIC99 [21]: 4 µM (≈ 2.07 µg/mL); Activity [22]: inactive; Activity [23]: inactive; MIC99 [24]: 2 µM (≈ 1.03 µg/mL); Activity [25]: inactive; Activity [26]: inactive |
| O=[N+]([O-])c1cc(Cn2c(SCc3ccccc3)nnc2-c2ccccc2)cc([N+](=O)[O-])c1 | inactive | inactive | inactive | inactive | 16 (≈ 7.16 µg/mL) | inactive | 8 (≈ 3.58 µg/mL) | inactive | > 1000 | inactive | 8 (≈ 3.58 µg/mL) | inactive | inactive | 16 (≈ 7.16 µg/mL) | 16 (≈ 7.16 µg/mL) | 4 (≈ 1.79 µg/mL) | > 1000 | inactive | inactive | inactive | MIC99 [21]: 16 µM (≈ 7.16 µg/mL); Activity [22]: inactive; Activity [23]: inactive; MIC99 [24]: 8 µM (≈ 3.58 µg/mL); Activity [25]: inactive; Activity [26]: inactive |
| O=[N+]([O-])c1cc(Cn2c(SCc3ccc(Cl)c(Cl)c3)nnc2-c2ccccc2)cc([N+](=O)[O-])c1 | inactive | inactive | inactive | inactive | 16 (≈ 8.26 µg/mL) | inactive | 8 (≈ 4.13 µg/mL) | inactive | 250 (≈ 129 µg/mL) | inactive | 8 (≈ 4.13 µg/mL) | inactive | inactive | 16 (≈ 8.26 µg/mL) | 16 (≈ 8.26 µg/mL) | 4 (≈ 2.07 µg/mL) | 250 (≈ 129 µg/mL) | inactive | inactive | inactive | MIC99 [21]: 16 µM (≈ 8.26 µg/mL); Activity [22]: inactive; Activity [23]: inactive; MIC99 [24]: 8 µM (≈ 4.13 µg/mL); Activity [25]: inactive; Activity [26]: inactive |
| O=[N+]([O-])c1cc(CSc2nnc(C3CCCCC3)n2Cc2ccccc2)cc([N+](=O)[O-])c1 | inactive | inactive | inactive | inactive | 4 (≈ 1.81 µg/mL) | inactive | 4 (≈ 1.81 µg/mL) | inactive | 250 (≈ 113 µg/mL) | inactive | 4 (≈ 1.81 µg/mL) | inactive | inactive | 4 (≈ 1.81 µg/mL) | 4 (≈ 1.81 µg/mL) | 4 (≈ 1.81 µg/mL) | 250 (≈ 113 µg/mL) | inactive | inactive | inactive | MIC99 [21]: 4 µM (≈ 1.81 µg/mL); Activity [22]: inactive; Activity [23]: inactive; MIC99 [24]: 2 µM (≈ 0.907 µg/mL); Activity [25]: inactive; Activity [26]: inactive |
